Data from PMC6396672 (OncoTargets and therapy, 2019).
Like-named read-outs stand apart in the source and are kept apart here.

Tests used:
[1] = test system: ETS-1; assay: Gene reporter luciferase assay EBS-Luc; assay type: cell-based; conditions: MHCC97-H cells, dose-dependent
[2] = test system: PXR; conditions: MHCC97-H cells, dose-dependent
[3] = test system: EMT-related genes in MHCC97-H cells; assay: qPCR of EMT-related genes; assay type: cell-based; conditions: ARQ-197 at IC25 concentration
How it was run: (§1)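 Total RNA from treated HCC cells was extracted and reverse transcribed. Target mRNAs were measured by real-time qPCR with gene-specific primers and normalised to β-actin mRNA. EMT targets were E-cadherin, N-cadherin and vimentin; MDR targets were CYP3A4, MDR-1 and UGT1A9.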

[4] = test system: MHCC97-H tumors; assay: In vivo antitumor effect, subcutaneous tumor model; conditions: nude mice
How it was run: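 Nude (T-cell-deficient) mice, aged 4–6 weeks, were injected subcutaneously with 1×10^6 MHCC97-H cells per animal. Treatment started 3–4 days after injection: sorafenib 2 mg/kg given orally every 2 days, ten doses over 21 days. Mice were then harvested and tumour volumes or weights measured. Inhibition rates were calculated from tumour volume or weight.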

[5] = test system: L-02 cells; assay: MTT assay, cell survival; assay type: cell-based
How it was run: (§2)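 Compounds were dissolved in DMSO and diluted in DMEM. Cells were treated at 0.01, 0.03, 0.1, 0.3, 1, 3 and 10 μmol/L, and viability was read by MTT. Inhibition rates were calculated, and IC25, IC50 and ICmax were derived by curve fitting.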

[6] = test system: MDR-related genes in MHCC97-H cells; assay: qPCR of MDR-related genes; assay type: cell-based; conditions: ARQ-197 at IC25 concentration
How it was run: as §1

[7] = test system: MHCC97-L cells; assay: MTT assay, cell survival; assay type: cell-based; conditions: for IC50: MHCC97L
How it was run: as §2

[8] = test system: HepG2 cells; assay: MTT assay, cell survival; assay type: cell-based; conditions: for IC50: Homo sapiens
How it was run: as §2

[9] = test system: LM-3 cells; assay: MTT assay, cell survival; assay type: cell-based
How it was run: as §2

[10] = test system: MHCC97-H cells; assay: MTT assay, cell survival; assay type: cell-based; conditions: for IC50: Homo sapiens, MHCC97H
How it was run: as §2

[11] = Clearance of sorafenib in cultured cells by LC-MS/MS; assay type: in vitro ADME; conditions: human, MHCC97-L cells (cultured HCC cells), Half-life of sorafenib (t1/2)
How it was run: (§3)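 Cultured human HCC cells (with or without the co-treatment or siRNA named in the line) were exposed to sorafenib at 1 μmol/L for 12 hours, then harvested at set time points. Samples were extracted with acetonitrile, and the remaining sorafenib was quantified by LC-MS/MS. Half-life (t1/2) was calculated from the decline over time.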

[12] = test system: subcutaneous MHCC97-H tumors; assay: Clearance of sorafenib in subcutaneous tumor by LC-MS/MS; assay type: in vivo, nude mice; conditions: PXR siRNA +siRNA
How it was run: (§4)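 Nude mice (T-cell deficient, 4–6 weeks) carried subcutaneous tumours grown from injected HCC cells; siRNA sequences were described in earlier work. Sorafenib solution was injected into the tumours, and tissue was harvested at set time points. Samples were extracted with acetonitrile, and residual sorafenib was quantified by LC-MS/MS. t1/2 was obtained by curve fitting.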

[13] = Clearance of sorafenib in cultured cells by LC-MS/MS; assay type: in vitro ADME; conditions: human, HepG2 cells (cultured HCC cells), Half-life of sorafenib (t1/2)
How it was run: as §3

[14] = as above; assay type: in vitro ADME; conditions: human, LM-3 cells (cultured HCC cells), Half-life of sorafenib (t1/2), LM-3 cultured cells
How it was run: as §3

[15] = test system: subcutaneous LM-3 tumors; assay: Clearance of sorafenib in subcutaneous tumor by LC-MS/MS; assay type: in vivo, nude mice; conditions: LM-3 subcutaneous tumor, ETS-1 siRNA
How it was run: as §4

[16] = Clearance of sorafenib in cultured cells by LC-MS/MS; assay type: in vitro ADME; conditions: human, MHCC97-H cells (cultured HCC cells), Half-life of sorafenib (t1/2)
How it was run: as §3

## O=C1NC(=O)[C@@H](c2cn3c4c(cccc24)CCC3)[C@@H]1c1c[nH]c2ccccc12 [ARQ-197]
[1]
  luciferase activity of EBS-Luc reporter: inhibited
[2]
  luciferase activity of DR3-Luc reporter: inhibited
[3]
  expression of E-cadherin (mRNA): enhanced
  expression of N-cadherin (mRNA): decreased
  expression of vimentin (mRNA): decreased
[4]; 3 mg/kg ARQ-197 + 2 mg/kg sorafenib compared to sorafenib alone, MHCC97-H tumors
  effect of ARQ-197 on the antitumor effect of sorafenib in vivo: significantly enhanced the antitumor effect of sorafenib
[4]; 3 mg/kg ARQ-197, oral, compared to vehicle controls
  subcutaneous growth of MHCC97-H tumors: inhibited the subcutaneous growth of MHCC97-H tumors
[5]; Homo sapiens, L02, read-out: IC50 values
  IC50: 7590 ± 780 nM
[5]; L-02, MTT
  IC25 values: 3440 ± 240 nM
[6]
  expression of Cyp3a4 (mRNA): decreased
  expression of Mdr-1 (mRNA): decreased
  expression of Ugt1a9 (mRNA): decreased
[7]; MHCC97-L, MTT
  IC25 values: 1290 ± 520 nM
[7]; read-out: IC50 values, MHCC97-L, MTT
  IC50: 4630 ± 930 nM
[8]; HepG2, MTT
  IC25 values: 230 ± 70 nM
  ICmax values (maximum action concentration): 9.55 ± 0.57 µmol/L
[8]; HepG2, read-out: IC50 values, HepG2, MTT
  IC50: 1990 ± 470 nM
[9]; LM3, read-out: IC50 values, LM-3, MTT
  IC50: 670 ± 160 nM
[9]; LM-3, MTT
  IC25 values: 80 ± 20 nM
  ICmax values (maximum action concentration): 4.62 ± 0.80 µmol/L
[10]; read-out: IC50 values, MHCC97-H, MTT
  IC50: 760 ± 220 nM
[10]; MHCC97-H, MTT
  IC25 values: 90 ± 10 nM
  ICmax values (maximum action concentration): 3.56 ± 0.65 µmol/L

## CNC(=O)c1cc(Oc2ccc(NC(=O)Nc3ccc(Cl)c(C(F)(F)F)c3)cc2)ccn1 [sorafenib]
[11]; ARQ-197
  half-life at 1 μmol/L: 12.6 ± 0.18 h
[11]; solvent control
  half-life at 1 μmol/L: 10.2 ± 0.51 h
[12]
  Half-life of sorafenib (t1/2): 40.13 ± 0.83 h
[13]; ARQ-197
  half-life at 1 μmol/L: 12.5 ± 0.62 h
[13]; solvent control
  half-life at 1 μmol/L: 9.62 ± 0.82 h
[14]; ARQ-197
  half-life at 1 μmol/L: 14.4 ± 0.67 h
[14]; ETS-1 siRNA
  half-life at 1 μmol/L: 15.6 ± 0.46 h
[14]; ETS-1 siRNA +ARQ-197
  half-life at 1 μmol/L: 15.2 ± 0.18 h
[14]; PXR siRNA
  half-life at 1 μmol/L: 18 ± 0.25 h
[14]; PXR siRNA +siRNA
  half-life at 1 μmol/L: 18.4 ± 0.67 h
[14]; solvent control
  half-life at 1 μmol/L: 9.93 ± 0.57 h
[7]; read-out: IC50 values of sorafenib, MHCC97-L, ARQ-197
  IC50: 970 ± 390 nM
[7]; read-out: IC50 values of sorafenib, MHCC97-L, solvent control
  IC50: 2730 ± 400 nM
[8]; HepG2, read-out: IC50 values of sorafenib, HepG2, solvent control
  IC50: 1680 ± 420 nM
[9]; LM3, read-out: IC50 values of sorafenib, LM-3, solvent control
  IC50: 1290 ± 250 nM
[15]
  Half-life of sorafenib (t1/2): 39.45 ± 0.74 h
[16]; ARQ-197
  half-life at 1 μmol/L: 13.6 ± 0.65 h
[16]; ETS-1 siRNA
  half-life at 1 μmol/L: 13.8 ± 0.84 h
[16]; ETS-1 siRNA +ARQ-197
  half-life at 1 μmol/L: 13.5 ± 0.23 h
[16]; PXR siRNA
  half-life at 1 μmol/L: 17.7 ± 0.91 h
[16]; PXR siRNA +siRNA
  half-life at 1 μmol/L: 17.6 ± 0.88 h
[16]; solvent control
  half-life at 1 μmol/L: 9.08 ± 0.43 h
[10]; read-out: IC50 values of sorafenib, MHCC97-H, solvent control
  IC50: 1390 ± 460 nM
